For data set [1], the target named is Phosphatidylinositol 4,5-bisphosphate 3-kinase catalytic subunit alpha isoform (Mus musculus, UniProt P42337). In words: Inhibition of mouse PI3Kalpha after 30 mins by fluorescence polarization assay. An outline of the steps:
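Mouse PI3Kα 0.5 nM with 30 μM PIP₂, 5 mM MgCl₂, 200 μM ATP, 30 min at room temperature (~22 °C); stopped with 10 mM EDTA. Then 3 min with detector mix of 480 nM GST-Grp1 PH domain and 12 nM TAMRA-PIP₃. Fluorescence polarization read in 50 mM Hepes pH 7.4, 150 mM NaCl, 5 mM DTT, 0.05% CHAPS. Duplicate points, nonlinear regression fit.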
(Fluorescence polarisation rises when a labelled molecule tumbles more slowly, as on binding a larger partner.)

The nature of data set [2]: Inhibition of recombinant GST-tagged P70S6K using 5FAM-KRSRTRTDSYSAGQ-COOH as substrate by fluorescence based assay. The procedure, abridged:
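GST-tagged P70S6K (a.a. 1-421) at 5 nM, 50 μM ATP, 5 μM 5FAM-peptide. Product separated from substrate by charge (electrophoretic mobility shift, −2500/−500 V). Duplicates, nonlinear regression fit.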

Data set [3] is described as follows: Clearance in human liver microsomes. Type of data set: ADME, Microsome. To be noted: read-out: CLH.
A short description of data set [4]: Passive permeability in canine kidney cells. Type of data set: ADME, cell-based, Canis lupus familiaris. To be noted: dog; read-out: permeability.
A short description of data set [5]: Solubility of the compound at pH 6.5. In kind it is physicochemical. To be noted: buffer.
Data set [6] has as its target Serine/threonine-protein kinase mTOR (Homo sapiens, UniProt P42345). Put plainly: Inhibition of GST-tagged mTOR assessed as phosphorylation at Thr46 in GFP-4E-BP1 substrate by TR-FRET assay. The procedure, abridged:
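GST-tagged mTOR (aa 1360-2549) at 1 nM, with 0.4 μM GFP-4E-BP1 and 40 μM ATP. Buffer: 50 mM Hepes pH 7.4, 10 mM MgCl2, 1 mM EGTA, 0.01% Tween-20, at about 22 °C. A terbium anti-phospho-Thr46 antibody was added at the end, and the read-out was TR-FRET. Duplicate data fitted by nonlinear regression. Concentrations are final.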
A general note: TR-FRET usually uses a lanthanide donor and a delayed reading to cut background.

Data set [7] has as its target RAC-alpha serine/threonine-protein kinase (Homo sapiens, UniProt P31749). Put plainly: Inhibition of His-tagged AKT1 using 5FAM-GRPRTSSFAEGCONH2 as substrate by fluorescence based assay.
Data set [8] deals with T1, 3-phosphoinositide-dependent protein kinase 1 (Homo sapiens, UniProt O15530).
T1 sequence (O15530 whole entry): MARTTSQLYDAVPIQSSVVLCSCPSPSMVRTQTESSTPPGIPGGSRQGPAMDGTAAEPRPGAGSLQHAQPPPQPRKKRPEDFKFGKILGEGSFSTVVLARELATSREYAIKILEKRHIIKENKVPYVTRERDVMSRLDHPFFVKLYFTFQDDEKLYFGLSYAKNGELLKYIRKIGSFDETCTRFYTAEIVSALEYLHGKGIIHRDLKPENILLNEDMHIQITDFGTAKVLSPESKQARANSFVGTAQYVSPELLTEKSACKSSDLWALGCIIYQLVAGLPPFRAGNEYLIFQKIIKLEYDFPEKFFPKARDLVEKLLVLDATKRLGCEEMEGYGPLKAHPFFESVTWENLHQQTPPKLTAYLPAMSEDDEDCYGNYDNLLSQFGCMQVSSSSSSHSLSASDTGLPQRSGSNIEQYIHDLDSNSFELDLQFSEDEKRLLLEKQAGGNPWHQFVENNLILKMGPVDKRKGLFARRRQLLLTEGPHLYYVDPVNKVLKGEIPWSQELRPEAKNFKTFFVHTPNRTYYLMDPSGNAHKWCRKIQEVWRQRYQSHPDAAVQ
Put plainly: Inhibition of recombinant human His-tagged PDK1 catalytic domain using Ac-Sox-PKTFCGTPEYLAPEVRREPRILSEEEQEMFRDFDYIAD-NH2 as substrate by fluorescence-based spectrophotometry.

The subject of data set [9] is CYP3A4 (Homo sapiens). Put plainly: Inhibition of CYP3A4 at 3 uM.
Another data set has as its target CYP3A4 (Homo sapiens, UniProt P08684). Put plainly: Inhibition of CYP3A4 at 3 uM. In kind it is ADME.
For data set [10], the system named is CYP3A4 (Homo sapiens). Put plainly: Inhibition of CYP3A4 at 3 uM. The source holds these as a separate data set.
The test system of data set [11] is CYP3A4 (Homo sapiens). Put plainly: Inhibition of CYP3A4 at 3 uM. The source holds these as a separate data set.

pKi: −log10 of the molar value. ≈ marks a conversion by molar mass, not a printed value.

Sequence of RAC-alpha serine/threonine-protein kinase (P31749 whole entry): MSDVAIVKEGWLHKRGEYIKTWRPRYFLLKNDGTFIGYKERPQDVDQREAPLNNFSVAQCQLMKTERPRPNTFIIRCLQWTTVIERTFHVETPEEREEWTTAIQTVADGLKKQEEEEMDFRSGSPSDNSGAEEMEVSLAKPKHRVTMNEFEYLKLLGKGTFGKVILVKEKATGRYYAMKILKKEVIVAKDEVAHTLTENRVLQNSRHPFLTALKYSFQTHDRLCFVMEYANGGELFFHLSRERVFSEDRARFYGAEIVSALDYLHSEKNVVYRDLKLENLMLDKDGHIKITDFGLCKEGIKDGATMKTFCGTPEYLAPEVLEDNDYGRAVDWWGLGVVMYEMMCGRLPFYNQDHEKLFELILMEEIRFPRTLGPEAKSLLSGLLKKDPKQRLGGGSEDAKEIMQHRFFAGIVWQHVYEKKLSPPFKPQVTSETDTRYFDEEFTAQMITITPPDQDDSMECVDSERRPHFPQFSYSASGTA
Sequence of Phosphatidylinositol 4,5-bisphosphate 3-kinase catalytic subunit alpha isoform (P42337 whole entry, the tested form may be a part, canonical isoform): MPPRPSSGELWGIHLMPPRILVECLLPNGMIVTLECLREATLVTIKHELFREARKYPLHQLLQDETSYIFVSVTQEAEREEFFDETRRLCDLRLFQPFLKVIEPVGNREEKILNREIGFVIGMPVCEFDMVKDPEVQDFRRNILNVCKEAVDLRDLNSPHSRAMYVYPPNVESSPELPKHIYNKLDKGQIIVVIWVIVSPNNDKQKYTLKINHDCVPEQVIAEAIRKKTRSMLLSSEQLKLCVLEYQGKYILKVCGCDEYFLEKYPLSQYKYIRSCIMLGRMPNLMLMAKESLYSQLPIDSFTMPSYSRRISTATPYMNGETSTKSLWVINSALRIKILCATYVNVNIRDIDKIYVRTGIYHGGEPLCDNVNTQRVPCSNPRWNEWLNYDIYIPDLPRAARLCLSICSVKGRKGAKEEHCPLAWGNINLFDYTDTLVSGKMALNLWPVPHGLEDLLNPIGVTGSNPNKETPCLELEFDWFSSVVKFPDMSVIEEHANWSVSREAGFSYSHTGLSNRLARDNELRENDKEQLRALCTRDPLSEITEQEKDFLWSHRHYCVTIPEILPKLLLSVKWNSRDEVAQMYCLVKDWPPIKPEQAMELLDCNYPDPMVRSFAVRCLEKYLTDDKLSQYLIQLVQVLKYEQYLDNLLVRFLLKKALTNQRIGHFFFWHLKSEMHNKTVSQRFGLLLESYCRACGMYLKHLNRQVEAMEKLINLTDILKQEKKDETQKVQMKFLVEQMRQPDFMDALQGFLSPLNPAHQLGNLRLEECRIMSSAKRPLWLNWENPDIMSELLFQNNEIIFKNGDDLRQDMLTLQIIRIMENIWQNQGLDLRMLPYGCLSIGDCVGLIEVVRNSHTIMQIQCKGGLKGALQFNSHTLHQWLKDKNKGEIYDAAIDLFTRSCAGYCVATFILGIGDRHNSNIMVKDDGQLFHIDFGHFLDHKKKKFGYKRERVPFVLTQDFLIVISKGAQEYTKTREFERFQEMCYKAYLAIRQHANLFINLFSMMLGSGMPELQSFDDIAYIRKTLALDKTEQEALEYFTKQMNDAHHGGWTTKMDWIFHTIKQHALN
Sequence of CYP3A4 (P08684 whole entry): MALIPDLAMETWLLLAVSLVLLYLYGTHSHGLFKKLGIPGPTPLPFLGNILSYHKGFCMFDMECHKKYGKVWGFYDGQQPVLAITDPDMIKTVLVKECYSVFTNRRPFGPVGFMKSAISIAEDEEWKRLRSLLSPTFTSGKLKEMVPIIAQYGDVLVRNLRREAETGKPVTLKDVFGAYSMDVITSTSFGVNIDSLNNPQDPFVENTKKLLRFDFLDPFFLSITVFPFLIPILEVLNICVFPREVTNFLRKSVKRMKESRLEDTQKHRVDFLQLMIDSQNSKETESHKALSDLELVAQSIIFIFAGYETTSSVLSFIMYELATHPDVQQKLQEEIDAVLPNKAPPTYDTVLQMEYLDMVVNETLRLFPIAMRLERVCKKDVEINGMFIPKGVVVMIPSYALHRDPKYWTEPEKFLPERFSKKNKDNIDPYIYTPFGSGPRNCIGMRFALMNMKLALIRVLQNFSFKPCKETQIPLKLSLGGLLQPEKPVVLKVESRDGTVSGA

By pKi is commonly meant −log10 of the Ki, conventionally taken in molar units. Compound `CC(C)n1cc(C(=O)c2cncc(NCCc3cccnc3)n2)c2c(N)ncnc21` had a pKi in [1] of 6.60.
By solubility is commonly meant how much of the substance goes into solution per volume. Lower therefore signals a poorly soluble substance. Take `CC(C)n1cc(C(=O)c2cncc(N[C@@H]3COC[C@@H]3c3ccc(F)cc3)n2)c2c(N)ncnc21`: the pKi in [2] is 6.77; in data set [1] it was 6.24; in [6] it was 6.30; in data set [7], 6.59. For the same compound, the microsomal CLint in data set [3] came to 160 µL/min/mg. In data set [4], the Papp was 13 ×10⁻⁶ cm/s. This compound showed a solubility in data set [5] of 23 µM (≈ 10.6 µg/mL).
For `CC(C)n1cc(C(=O)c2cncc(N(C)[C@@H]3CCC[C@@H]3c3ccc(F)cc3)n2)c2c(N)ncnc21`, the pKi in data set [1] was 6.19; in [8] it was 9.05.
`CNc1cncc(C(=O)c2cn(C(C)C)c3ncnc(N)c23)n1`: in [8], the pKi is 7.00.
As for `CC(C)n1cc(C(=O)c2cncc(N[C@@H]3CCN[C@@H]3c3ccc(F)cc3)n2)c2c(N)ncnc21`, the pKi in data set [2] was 6.92; in data set [1], 6.82; in [8], 9.00; in [6], 5.68; in [7] it was 7.00. Also, the microsomal CLint in data set [3] stood at 92 µL/min/mg. Moreover, the Papp in data set [4] was 5 ×10⁻⁶ cm/s. For the same compound, the solubility in data set [5] was 520 µM (≈ 239 µg/mL).
With `CC(C)n1cc(C(=O)c2cncc(N[C@@H]3CCC[C@@H]3c3ccc(F)cc3)n2)c2c(N)ncnc21`, the pKi in data set [2] is 6.64; in [1] it was 6.49; in [8], 9.22; in [6], 5.41; in data set [7] it was 6.68. For the same compound, in data set [3], the microsomal CLint amounted to 160 µL/min/mg. Besides, the Papp in data set [4] amounted to 6 ×10⁻⁶ cm/s. The same compound showed a solubility in data set [5] of 6 µM (≈ 2.76 µg/mL).
One may read the inhibition as the relative decrease from the control value, in per cent. Take `CC(C)n1cc(C(=O)c2cncc(N[C@@H]3CNC[C@@H]3c3ccc(F)cc3)n2)c2c(N)ncnc21`: the pKi in [2] is 7.96; in data set [1] it was 6.43; in [8] it was 8.60; in data set [6], 5.96; in data set [7], 8.00. Besides, the inhibition at 3 µM in the data set on CYP3A4 (Homo sapiens) [9], against CYP3A4, with CYP3A4 (Homo sapiens) [10] and with CYP3A4 (Homo sapiens) [11] was 27% in each case. In addition, in data set [3], the microsomal CLint turned out to be 59 µL/min/mg. For the same compound, in [4], the Papp was found to be 2 ×10⁻⁶ cm/s. Moreover, the concentration in solution in data set [5] (solubility) came to 480 µM (≈ 221 µg/mL).
As to `CC(C)n1cc(C(=O)c2cncc(N[C@@H]3CCC[C@@H]3c3ccccc3)n2)c2c(N)ncnc21`, the pKi is 6.89 in data set [1] and 8.70 in data set [8].
With `CC(C)n1cc(C(=O)c2cncc(N[C@@H]3CCO[C@@H]3c3ccc(F)cc3)n2)c2c(N)ncnc21`, the pKi in [2] is 7.21; in data set [1], 6.37; in data set [8], 8.89; in [6] it was 5.41; in data set [7], 6.64. Further, the microsomal CLint in data set [3] was 220 µL/min/mg. Also, the Papp in data set [4] stood at 13 ×10⁻⁶ cm/s. The solubility in data set [5] turned out to be 120 µM (≈ 55.4 µg/mL).
